Assay outcomes from PubChem BioAssay.
An excerpt weighted towards active compounds, which were near 2% of everything screened.
eIF4H FP inh: inhibitors of RNA binding by human eIF4H | Q15056 | eIF4H fluorescence polarization binding assay | inhibition, % at 35 µM | 0.94% of 290,000 active;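 further: calls also rest on retests at 20 µM and on dose response follow-up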
DNA FID counter-1: displaces DNA intercalator in HCV helicase counter-screen; AID 1845; 0.17% of 290,000 active; inhibition, % at 7.9 µM; DNA fluorescent intercalator displacement, fluorescence; in the data active means inhibition above about 37%;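 further: 0% = vehicle and 100% = reference compound; higher means more ethidium bromide displaced from hairpin DNA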
NS3 helicase inh: HCV NS3 helicase inhibition; 0.56% of 290,000 active; inhibition, % at 10.9 µM; NS3 helicase DNA unwinding, Cy5 molecular beacon fluorescence; AID 1800;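 active means inhibition above the mean of all tested compounds plus 3 SD, set per campaign, cut at about 35% in these data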;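 further: 0% = DMSO wells and 100% = thioflavine S control wells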
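Assay system – hepatitis C virus NS3 helicase domain fragment enzyme · Buffer or medium – MOPS pH 6.5, MgCl2, DTT, Tween20, BSA · Reagent – Cy5/quencher beacon DNA duplex and ATP to start · Compound – single 10.9 µM dose · Timing – 1 h at 25 °C · Technique – Cy5 beacon fluorescence read at start and 1 h · Measure – % inhibition of unwinding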
core dimer inh: HCV core protein dimerization inhibition; TR-FRET GST/Flag-core106 dimerization, 1536-well; inhibition, % at 5 µM; 0.33% of 300,000 active; AID 1899;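 active means inhibition above the mean of all tested compounds plus 3 SD, set per screening campaign, cut at about 45% in these data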
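Assay system – GST-tagged and Flag-tagged HCV core protein residues 1-106 · Quantity – core106 proteins, GST 13.5 nM and Flag 17 nM · Benchmarks – unlabelled core106 and no-GST-core106 wells · Read-out basis – percent inhibition of core106 dimerization signal · Detection – time-resolved FRET, ex 340 nm, em 617 and 671 nm · Schedule – 4 h at 22.5 °C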
PABP FP inh: PABP-poly(A) binding inhibition | inhibition, % at 35 µM | PABP-poly(A) RNA binding, fluorescence polarization | 1% of 290,000 active;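 further: calls also rest on retests at 20 µM and on dose response follow-up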
PABP1 MLLE inh: inhibitors of microRNA-mediated deadenylation, human PABP1 MLLE binding. P11940. GST-MLLE / FITC-PAM2 fluorescence polarization. inhibition, % at 20 µM. 0.36% of 360,000 active. AID 588489; in the data active means inhibition above about 35%, passing the limit was not always enough;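 further: plate controls were DMSO wells with GST-MLLE for no effect and wells lacking GST-MLLE protein for full effect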
NS3 helicase cf: HCV NS3 helicase inhibition, confirmation assay; shares compounds with NS3 helicase inh; inhibition, % at 10.9 µM; AID 1943; NS3 helicase DNA unwinding, Cy5 molecular beacon fluorescence; 31% of 1,600 active;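 active means inhibition above the mean of all tested compounds plus 3 SD, cutoff set per campaign, cut at about 36% in these data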
DNA FID counter-2: intercalator displacement, NS3 helicase counter-screen; inhibition, % at 7.9 µM; shares compounds with NS3 helicase inh; 4% of 1,600 active; DNA fluorescent intercalator displacement, fluorescence; in the data active means inhibition above about 37%;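 further: 0% = vehicle and 100% = reference compound; higher means more displacement of ethidium bromide from the DNA hairpin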
DNA FID DR: displaces fluorescent intercalator from DNA, HCV helicase counter-screen. 120 tested, under 10 active. shares compounds with NS3 helicase inh. IC50, µM. fluorescent intercalator displacement from DNA, fluorescence
An asterisk follows results filed as active; i = inactive; u = inconclusive; x = no result shown. Unless noted, how the calls were made is not given here.

SMILES	eIF4H FP inh	DNA FID counter-1	NS3 helicase inh	core dimer inh	PABP FP inh	PABP1 MLLE inh	NS3 helicase cf	DNA FID counter-2	others
CCCCOc1ccc(C(=O)NCC(=O)NC2CCCCC2)cc1	x	x	x	x	x	2.1	x	x
O=C(Nc1ccccc1)c1ccc2nc(-c3ccco3)c(-c3ccco3)nc2c1	99.9*	-1.2	45.8*	75.2*	71.2*	3.1	78.0*	52.9*
CCOc1cc(C2C3=C(CC(C)(C)CC3=O)N(CCOC)C3=C2C(=O)CC(C)(C)C3)ccc1O	-3.7	-36.2	2.9	12.2	-1.2	-8.3	x	x
CC(=O)N(C)C[C@H]1Oc2ncc(Br)cc2C(=O)N([C@H](C)CO)C[C@@H]1C	x	x	x	x	x	-1.5	x	x
CCOC(=O)c1ccc(N=Cc2c(O)c3ccccc3oc2=O)cc1	37.7	-11.1	41.4*	9.5	11.4	-25.8	-14.6	-2.7
CCOc1ccc(OCCC(=O)OCC(=O)N2CCN(S(=O)(=O)c3ccc(Cl)cc3)CC2)cc1	39.9	-23.7	9.4	16.6	16.5	2.3	x	x
CCOC(=O)c1c(-c2ccccc2)oc2ccc(OCC(=O)NNC(=O)CCC(=O)O)cc12	-5.6	-48.2	41.4*	x	3.5	-1.9	9.3	-17.5
NC(=O)c1c(NC(=O)C2CCCO2)sc2c1CCC2 (centres undefined)	6.7	-5.3	5.6	1.4	10.9	12.7	x	x
Cc1nnc(N2C(=O)C(=O)/C(=C(/O)c3ccc4c(c3)OCCO4)C2c2cccc([N+](=O)[O-])c2)s1 (centres undefined)	x	x	x	x	x	11.6	x	x
O=C(NCCO)Nc1ccc2nc(-c3ccco3)c(-c3ccco3)nc2c1	u	23.6	56.9*	75.8*	u	x	67.1*	37.5*
O=C1CC(c2ccco2)CC(O)=C1C=Nc1cc(Cl)ccc1O (centres undefined)	91.7*	-11.9	42.5*	13.6	77.1*	7.5	1.1	13.3
Clc1ccccc1C1=CC(c2ccco2)n2ncnc2N1 (centres undefined)	-9.0	-11.4	41.3*	-3.0	0.1	87.2	5.0	-11.7
O=C(CCN1C(=O)/C(=C/c2ccccc2Cl)SC1=S)NN1CCOCC1	-13.2	-10.1	3.1	2.1	-2.7	24.5	x	x
COc1cc(NC(=O)N2CCc3nc(NCc4cccc(Oc5ccccc5)c4)ncc3C2)cc(OC)c1OC	x	x	x	x	x	-3.4	x	x
NC(=S)N/N=C\c1c(OCc2ccccc2Cl)ccc2ccccc12	85.2	-18.9	36.3*	5.1	-3.1	-10.5	12.4	-21.0
CCCCN1Cc2c(nc3cc(-c4ccco4)[nH]n3c2=O)C1=O	88.1*	-18.5	49.0*	-6.8	84.2*	3.2	-4.0	7.3
O=C(O)Cc1ccc(N=Nc2c(O)c(C(=O)O)cc3ccccc23)cc1	76.9*	-11.8	42.1*	-8.5	44.8*	2.6	64.3*	-6.9
COC(=O)c1c(-c2ccco2)csc1NC(=O)C1CC=CCC1C(=O)O (centres undefined)	84.7*	-22.2	36.2*	3.6	68.1*	-9.1	-10.2	-32.2
COC(=O)c1ccc(N2NC(=O)/C(=C/c3cc(OC)c(OC)c(OC)c3)C2=O)cc1	-1.8	11.4	-8.9	8.8	10.5	21.6	x	x
Cc1ccc(Nc2nc(N)nc(COC(=O)C3=COCCO3)n2)cc1	x	x	x	x	x	1.5	x	x
CS(=O)(=O)Nc1ccc(-c2cnc3cccnn23)cc1	x	x	x	x	x	12.3	x	x
CCOc1ccc(-n2nc3ccc(N)cc3n2)cc1	10.8	-12.8	44.1*	x	-5.7	0.8	-14.6	-0.7
Cc1ccc(C)c(N2CCN(S(=O)(=O)c3ccc4c(c3)C(C)(C)C(=O)N4C)CC2)c1	-1.1	-33.0	-16.1	12.0	-2.5	10.5	x	x
CC(=O)Nc1cccc(-c2ccnc3c2CC(C(=O)Nc2ccc(Cl)cc2)O3)c1 (centres undefined)	x	x	x	x	x	3.5	x	x
CCS(=O)(=O)CCn1c([N+](=O)[O-])cnc1C	-6.9	-0.8	-1.6	4.3	2.9	3.3	x	x
SMILES	eIF4H FP inh	DNA FID counter-1	NS3 helicase inh	core dimer inh	PABP FP inh	PABP1 MLLE inh	NS3 helicase cf	DNA FID counter-2	others
COc1ccc(-c2c(C#N)c(SCC(=O)c3cc4ccccc4oc3=O)nc(C)c2C(=O)Nc2ccccc2)cc1	-6.6	-9.4	52.4*	-5.6	5.1	-41.2	11.3	-4.8
COc1ccc(-c2noc(COC(=O)c3ccco3)n2)cc1OC	x	x	x	x	x	-2.4	x	x
COc1cc(C(c2c(C(=O)O)[nH]c3ccccc23)c2c(C(=O)O)[nH]c3ccccc23)ccc1OCc1ccccc1	36.6	-4.7	37.4*	36.4	23.7	-1.7	16.9	24.7
CC1(C)CC(=O)C2=C(C1)Nc1ccccc1NC2c1ccc(F)c(F)c1 (centres undefined)	4.3	-16.6	-1.6	2.2	-1.9	-2.8	x	x
CCOC(=O)c1c(C)oc2c(F)c(F)c(F)c(F)c2c1=O	-3.1	0.5	41.6*	2.3	-2.3	-11.8	4.3	26.4
COc1cc(OC)cc(-c2c(C#Cc3ccsc3)c3cc(-c4cc(F)cc(F)c4)ccc3n2C)c1	x	x	x	x	x	5.6	x	x
CC(O)C(NS(=O)(=O)c1ccc2ccccc2c1)C(=O)OCC(=O)Nc1ccccc1OC(F)F (centres undefined)	x	x	x	x	x	1.0	x	x
O=C1CN(C(=O)N[C@@H](Cc2ccccc2)C(=O)N[C@@H](Cc2ccccc2)C(=O)O)c2ccccc2N1	-8.7	-39.4	36.5*	-2.6	6.5	-10.6	-23.3	-31.3
Cc1c(C(=O)O)cccc1-c1ccc(/C=N/Nc2ccc(Br)cc2)o1	66.1	-27.9	43.9*	-5.8	-7.0	3.8	37.6*	1.6
COc1ccc(OC)c(NC(=O)CN2C(=O)C3(OCCCO3)c3ccccc32)c1	7.1	-20.0	54.4*	1.8	-1.1	-3.0	-1.8	-22.1
CCN(CC)CCCn1c2c(c(SCC(=O)N3CCCc4ccccc43)nc1=O)CCC2	x	x	x	-6.6	x	10.8	x	x
CCCN1C(=O)/C(=C2\SC(=S)N(c3c(C)n(C)n(-c4ccccc4)c3=O)C2=O)c2ccccc21	-5.2	-3.6	6.0	1.3	14.2	x	x	x
COc1ccc2oc(=O)c(-c3nnc(NCc4ccco4)s3)cc2c1	24.4	0.7	37.2*	15.1	16.7	22.0	-5.2	22.6
CCCOC(=O)c1cc(-c2ccc(/C=C3/C(=O)N(C)C(=O)C(C#N)=C3C)o2)ccc1Cl	x	-10.4	23.4	10.5	x	-1.9	x	x
CC(C)c1cc(NCC2CCCO2)n2c(nc3ccccc32)c1C#N (centres undefined)	1.0	-21.3	-0.7	6.7	9.1	6.0	x	x
O=C(OCc1cn([C@H]2CN(CC3CCCCC3)[C@@H](c3ccc(Cl)cc3)C[C@@H]2O)nn1)c1ccccc1	x	x	x	x	x	-8.9	x	x
